Assays:
PC-3 = experiment: Growth inhibition of human PC3 cells after 48 hrs by sulforhodamine B assay; assay type: functional; details: PC-3, 48 h
Method in brief: (§1)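 NCI screen panel. Five 10-fold concentrations from 10^-4 to 10^-8 M. Exposure for the last 48 h of a 72 h incubation. Growth estimated by sulforhodamine B protein assay. GI50 is the concentration giving 50% growth inhibition. Where that level was not reached or was exceeded, the value is given as above or below the highest or lowest concentration tested.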

MT4 = experiment: Antiproliferative activity against human MT4 cells assessed as reduction of growth by MTT assay; assay type: functional, cell-based
Method in brief: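 MT-4 lymphoblastoid T cells (ATCC) in RPMI 1640 with 10% FCS, penicillin/streptomycin, checked for mycoplasma. 1 × 10⁴ mock-infected cells per well with serial dilutions from a 100 mM DMSO stock. Incubated 4 days at 37 °C, viable cells counted by MTT. IC50 versus untreated controls by linear regression. Mean of three separate experiments.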

UACC-62 = experiment: Growth inhibition of human UACC62 cells after 48 hrs by sulforhodamine B assay; assay type: functional; details: UACC-62, 48 h
Method in brief: (§2)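 NCI in vitro panel screen. Compounds tested at five 10-fold dilutions, 10^-4 to 10^-8 M. Cells in 96-well plates were exposed for the last 48 h of a 72 h incubation. Viability/growth was read by sulforhodamine B protein assay. GI50 is the concentration giving 50% growth inhibition. Values beyond the tested range are reported as greater or less than the maximum or minimum concentration.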

[1] = Growth inhibition of human Hs 578T cells after 48 hrs by sulforhodamine B assay; assay type: functional; method in brief: as §1
ACHN = experiment: Growth inhibition of human ACHN cells after 48 hrs by sulforhodamine B assay; assay type: functional; method in brief: as §1
OVCAR-3 = experiment: Growth inhibition of human OVCAR-3 cells after 48 hrs by sulforhodamine B assay; assay type: functional; details: OVCAR-3, 48 h; method in brief: as §1
OVCAR-4 = experiment: Growth inhibition of human OVCAR4 cells after 48 hrs by sulforhodamine B assay; assay type: functional; details: OVCAR-4, 48 h; method in brief: as §1
UO-31 = experiment: Growth inhibition of human UO31 cells after 48 hrs by sulforhodamine B assay; assay type: functional; details: UO-31, 48 h; method in brief: as §2
CAKI-1 = experiment: Growth inhibition of human Caki1 cells after 48 hrs by sulforhodamine B assay; assay type: functional; details: CAKI-1, 48 h; method in brief: as §1
IGROV-1 = experiment: Growth inhibition of human IGROV1 cells after 48 hrs by sulforhodamine B assay; assay type: functional; details: IGROV-1, 48 h; method in brief: as §1
T47D = experiment: Growth inhibition of human T47D cells after 48 hrs by sulforhodamine B assay; assay type: functional; method in brief: as §2
MOLT-4 = experiment: Growth inhibition of human MOLT4 cells after 48 hrs by sulforhodamine B assay; assay type: functional; details: MOLT-4, 48 h; method in brief: as §1
SN12C = experiment: Growth inhibition of human SN12C cells after 48 hrs by sulforhodamine B assay; assay type: functional; method in brief: as §2
HCT-15 = experiment: Growth inhibition of human HCT15 cells after 48 hrs by sulforhodamine B assay; assay type: functional; details: HCT-15, 48 h; method in brief: as §1
HOP-62 = experiment: Growth inhibition of human HOP62 cells after 48 hrs by sulforhodamine B assay; assay type: functional; details: HOP-62, 48 h; method in brief: as §1
HL-60(TB) = experiment: Growth inhibition of human HL-60(TB) cells after 48 hrs by sulforhodamine B assay; assay type: functional; details: HL-60, 48 h
Method in brief: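 NCI 60-cell-line screen protocol: cells exposed to compound at five 10-fold dilutions from 10^-4 to 10^-8 M for the last 48 h of a 72 h incubation. Sulforhodamine B protein assay estimated viability/growth. GI50 (50% growth inhibition) derived; where not reached or exceeded, reported as greater or less than the highest or lowest concentration tested.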

Malme-3M = experiment: Growth inhibition of human MALME-3M cells after 48 hrs by sulforhodamine B assay; assay type: functional; method in brief: as §1
MDA-MB-435 = experiment: Growth inhibition of human MDA-MB-435 cells after 48 hrs by sulforhodamine B assay; assay type: functional; details: MDA-MB-435, 48 h; method in brief: as §1
CCRF-CEM = experiment: Growth inhibition of human CCRF-CEM cells after 48 hrs by sulforhodamine B assay; assay type: functional; method in brief: as §1
UACC-257 = experiment: Growth inhibition of human UACC257 cells after 48 hrs by sulforhodamine B assay; assay type: functional; details: UACC-257, 48 h; method in brief: as §2
OVCAR-5 = experiment: Growth inhibition of human OVCAR5 cells after 48 hrs by sulforhodamine B assay; assay type: functional; details: OVCAR-5, 48 h; method in brief: as §1
SK-OV-3 = experiment: Growth inhibition of human SKOV3 cells after 48 hrs by sulforhodamine B assay; assay type: functional; details: SK-OV-3, 48 h; method in brief: as §1
NCI-H322M = experiment: Growth inhibition of human NCI-H322M cells after 48 hrs by sulforhodamine B assay; assay type: functional; method in brief: as §1
HT-29 = experiment: Growth inhibition of human HT-29 cells after 48 hrs by sulforhodamine B assay; assay type: functional; details: HT-29, 48 h; method in brief: as §1
SF-268 = experiment: Growth inhibition of human SF268 cells after 48 hrs by sulforhodamine B assay; assay type: functional; details: SF-268, 48 h; method in brief: as §1
COLO 205 = experiment: Growth inhibition of human COLO205 cells after 48 hrs by sulforhodamine B assay; assay type: functional; details: COLO 205, 48 h; method in brief: as §1
SW-620 = experiment: Growth inhibition of human SW620 cells after 48 hrs by sulforhodamine B assay; assay type: functional; details: SW-620, 48 h; method in brief: as §2
HCT-116 = experiment: Growth inhibition of human HCT116 cells after 48 hrs by sulforhodamine B assay; assay type: functional; details: HCT-116, 48 h; method in brief: as §1
KM12 = experiment: Growth inhibition of human KM12 cells after 48 hrs by sulforhodamine B assay; assay type: functional; details: KM12, 48 h; method in brief: as §1
SNB-19 = experiment: Growth inhibition of human SNB19 cells after 48 hrs by sulforhodamine B assay; assay type: functional; details: SNB-19, 48 h; method in brief: as §2
SNB-75 = experiment: Growth inhibition of human SNB75 cells after 48 hrs by sulforhodamine B assay; assay type: functional; details: SNB-75, 48 h; method in brief: as §2
MDA-MB-231 = experiment: Growth inhibition of human MDA-MB-231 cells after 48 hrs by sulforhodamine B assay; assay type: functional; details: MDA-MB-231, 48 h; method in brief: as §1
LOX IMVI = experiment: Growth inhibition of human LOXIMVI cells after 48 hrs by sulforhodamine B assay; assay type: functional; method in brief: as §1
HOP-92 = experiment: Growth inhibition of human HOP92 cells after 48 hrs by sulforhodamine B assay; assay type: functional; details: HOP-92, 48 h; method in brief: as §1
M14 = experiment: Growth inhibition of human M14 cells after 48 hrs by sulforhodamine B assay; assay type: functional; details: M14, 48 h; method in brief: as §1
MCF7 = experiment: Growth inhibition of human MCF7 cells after 48 hrs by sulforhodamine B assay; assay type: functional; details: MCF7, 48 h; method in brief: as §1
U-251 = experiment: Growth inhibition of human U251 cells after 48 hrs by sulforhodamine B assay; assay type: functional; details: U-251, 48 h; method in brief: as §2
MDA-N = experiment: Growth inhibition of human MDA-N cells after 48 hrs by sulforhodamine B assay; assay type: functional
Method in brief: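 NCI screen panel. Five 10-fold concentrations from 10^-4 to 10^-8 M. Exposure for the last 48 h of a 72 h incubation. Growth estimated by sulforhodamine B protein assay. Where that level was not reached or was exceeded, the value is given as above or below the highest or lowest concentration tested.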

NCI-H460 = experiment: Growth inhibition of human NCI-H460 cells after 48 hrs by sulforhodamine B assay; assay type: functional; details: NCI-H460, 48 h; method in brief: as §1
EKVX = experiment: Growth inhibition of human EKVX cells after 48 hrs by sulforhodamine B assay; assay type: functional; method in brief: as §1

SMILES	GI50 (PC-3)	IC50 (MT4)	GI50 (UACC-62)	GI50 [1]	GI50 (ACHN)	GI50 (OVCAR-3)	GI50 (OVCAR-4)	GI50 (CAKI-1)	GI50 (IGROV-1)	GI50 (T47D)	GI50 (MOLT-4)	GI50 (SN12C)	GI50 (HCT-15)	GI50 (HOP-62)	GI50 (HL-60(TB))	GI50 (Malme-3M)	GI50 (MDA-MB-435)	GI50 (CCRF-CEM)	GI50 (UACC-257)	GI50 (OVCAR-5)	other results
COc1cc(C(=O)N2CCN(C(=O)c3cc(OC)c(OC)c(OC)c3)C2=S)cc(OC)c1OC	15 µM	7 µM	14.9 µM	24.7 µM	17.8 µM	15.2 µM	16.9 µM	12.3 µM	24.7 µM	13.1 µM	23.5 µM	17.1 µM	20.2 µM	15.2 µM	16 µM	13.4 µM	13.1 µM	12.2 µM	21.7 µM	23.2 µM	GI50 (UO-31): 0.2 µM; GI50 (SK-OV-3): 20.2 µM; GI50 (NCI-H322M): 17.4 µM; GI50 (HT-29): 22.7 µM; GI50 (SF-268): 11.5 µM; GI50 (COLO 205): 19.4 µM; GI50 (SW-620): 20.3 µM; GI50 (HCT-116): 18.2 µM; GI50 (KM12): 14.2 µM; GI50 (SNB-19): 18.5 µM; GI50 (SNB-75): 7.1 µM; GI50 (MDA-MB-231): 16.7 µM; GI50 (LOX IMVI): 15.4 µM; GI50 (HOP-92): 16.1 µM; GI50 (M14): 16.8 µM; GI50 (MCF7): 5.2 µM; GI50 (U-251): 16.3 µM; GI50 (MDA-N): 15 µM; GI50 (NCI-H460): 27.2 µM
O=C(c1cccs1)N1CCN(C(=O)c2cccs2)C1=S	6.1 µM	11 µM	12.3 µM	16.6 µM	15 µM	3.5 µM	18.8 µM	3.4 µM	9.6 µM	4.6 µM	3.2 µM	2.6 µM	5.3 µM	6.7 µM	2.2 µM	10.3 µM	2.8 µM	2.1 µM	7.5 µM	17.1 µM	GI50 (UO-31): 2.3 µM; GI50 (SK-OV-3): 15.9 µM; GI50 (NCI-H322M): 15.5 µM; GI50 (HT-29): 11.9 µM; GI50 (SF-268): 8.2 µM; GI50 (COLO 205): 7.7 µM; GI50 (SW-620): 4.8 µM; GI50 (HCT-116): 11.4 µM; GI50 (KM12): 3.4 µM; GI50 (SNB-19): 14.4 µM; GI50 (SNB-75): 1.4 µM; GI50 (MDA-MB-231): 9.4 µM; GI50 (LOX IMVI): 2.9 µM; GI50 (HOP-92): 7.2 µM; GI50 (M14): 3.6 µM; GI50 (MCF7): 3.2 µM; GI50 (U-251): 7.9 µM; GI50 (MDA-N): 2.6 µM; GI50 (NCI-H460): 18.7 µM; GI50 (EKVX): 15.9 µM
O=C(c1ccc(Cl)c(Cl)c1)N1CCN(C(=O)c2ccc(Cl)c(Cl)c2)C1=S	16.7 µM	4.6 µM	18.1 µM	29.1 µM	19.2 µM	17.1 µM	16.8 µM	14 µM	19.7 µM	17.5 µM	15.7 µM	18.3 µM	19.6 µM	17.6 µM	12.7 µM	14.9 µM	15.4 µM	4.5 µM	17.3 µM	24.3 µM	GI50 (SK-OV-3): 18.2 µM; GI50 (NCI-H322M): 19.8 µM; GI50 (HT-29): 24.2 µM; GI50 (SF-268): 16.8 µM; GI50 (COLO 205): 17.7 µM; GI50 (SW-620): 21.3 µM; GI50 (HCT-116): 18.1 µM; GI50 (KM12): 16.1 µM; GI50 (SNB-19): 21.4 µM; GI50 (SNB-75): 18.9 µM; GI50 (MDA-MB-231): 18.8 µM; GI50 (LOX IMVI): 7.6 µM; GI50 (HOP-92): 20 µM; GI50 (M14): 19.6 µM; GI50 (MCF7): 5.6 µM; GI50 (U-251): 16.4 µM; GI50 (MDA-N): 18.3 µM; GI50 (NCI-H460): 22 µM; GI50 (EKVX): 20.8 µM
